Experimental data: ChEMBL document CHEMBL1133419, “Design, synthesis and biological evaluation of 3-amino-3-phenylpropionamide derivatives as novel mu opioid receptor ligands” (Bioorg Med Chem Lett, 2000)

Experiments:
[1] = biological target: Kappa-type opioid receptor (Homo sapiens, UniProt P41145); experiment: biochemical; format: cell-based, HEK293
[2] = biological target: Delta-type opioid receptor (Homo sapiens, UniProt P41143); experiment: Inhibition of [3H]naltrindole binding to human Opioid receptor delta 1 in CHO cells; format: cell-based
In short: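 Membranes from CHO cells expressing human delta opioid receptor (homogenized in 50 mM Tris HCl pH 7.4, 1 mM EGTA; stored frozen at 0.8 mg/mL) incubated with 0.5 nM [3H]naltrindole, 90 min at 37 °C. Nonspecific binding defined with unlabelled naltrindole. Filtration, scintillation counting; mean of at least three independent assays.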

Mu-type opioid receptor = Mu-type opioid receptor (Rattus norvegicus, UniProt P33535); experiment: Inhibition of [3H]DAMGO binding to rat Opioid receptor mu 1
In short: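 Rat brain crude membranes (homogenized in 50 mM Tris HCl pH 7.4, kept on ice) incubated with 1.5 nM [3H]DAMGO for 90 min at 22 °C. Nonspecific binding defined with naltrexone. Terminated by rapid filtration, bound radioactivity counted by scintillation. Mean of at least three independent assays.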

Kappa-type opioid receptor, sequence (P41145 whole entry): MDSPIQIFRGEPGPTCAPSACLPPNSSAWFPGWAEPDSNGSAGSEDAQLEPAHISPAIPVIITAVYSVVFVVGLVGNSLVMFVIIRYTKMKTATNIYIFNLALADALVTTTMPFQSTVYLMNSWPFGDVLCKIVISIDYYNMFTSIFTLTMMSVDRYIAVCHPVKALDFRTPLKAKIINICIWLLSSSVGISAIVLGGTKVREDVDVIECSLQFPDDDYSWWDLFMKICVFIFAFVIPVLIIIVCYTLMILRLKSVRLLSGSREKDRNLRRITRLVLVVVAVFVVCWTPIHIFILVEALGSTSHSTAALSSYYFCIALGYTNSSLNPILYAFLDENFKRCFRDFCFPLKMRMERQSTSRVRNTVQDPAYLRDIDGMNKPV
Delta-type opioid receptor, sequence (P41143 whole entry): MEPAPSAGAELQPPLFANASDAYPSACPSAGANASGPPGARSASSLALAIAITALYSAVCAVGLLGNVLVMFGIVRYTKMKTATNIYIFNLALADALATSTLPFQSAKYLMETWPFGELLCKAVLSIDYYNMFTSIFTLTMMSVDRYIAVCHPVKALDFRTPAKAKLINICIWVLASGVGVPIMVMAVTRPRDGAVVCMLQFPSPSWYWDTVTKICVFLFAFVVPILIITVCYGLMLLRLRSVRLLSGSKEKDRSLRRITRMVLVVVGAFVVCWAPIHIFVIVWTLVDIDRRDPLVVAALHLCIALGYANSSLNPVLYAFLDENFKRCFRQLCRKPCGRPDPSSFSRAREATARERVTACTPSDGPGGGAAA
Mu-type opioid receptor, sequence (P33535 whole entry): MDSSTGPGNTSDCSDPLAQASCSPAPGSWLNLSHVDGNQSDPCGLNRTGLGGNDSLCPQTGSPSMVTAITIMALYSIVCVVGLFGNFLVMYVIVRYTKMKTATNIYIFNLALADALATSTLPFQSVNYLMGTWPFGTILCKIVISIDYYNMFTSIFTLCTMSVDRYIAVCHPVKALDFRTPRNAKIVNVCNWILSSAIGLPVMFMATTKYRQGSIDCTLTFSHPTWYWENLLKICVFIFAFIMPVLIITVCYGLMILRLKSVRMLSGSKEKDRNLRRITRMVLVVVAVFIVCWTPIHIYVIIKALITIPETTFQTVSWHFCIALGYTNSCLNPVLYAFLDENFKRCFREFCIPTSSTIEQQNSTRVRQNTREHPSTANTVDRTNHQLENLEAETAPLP

Question: With CNC(c1cccc(O)c1)C(C)(C)C(=O)NCc1ccccc1 (stereo not drawn) as the molecule, how does the Ki [1] read?
Answer: 5 nM

Question: And the Ki [2]?
Answer: > 10000 nM

Question: And the Ki (Mu-type opioid receptor)?
Answer: 8.7 nM

Question: Which results are given for CNC(c1ccccc1)C(C)(C)C(=O)NCCc1ccccc1 (stereo not drawn)?
Answer: Ki [1]: 49 nM; Ki [2]: > 10000 nM; Ki (Mu-type opioid receptor): 13 nM

Question: Which Ki [1] does the source give for CNC(c1ccccc1)C(C)(C)C(=O)NCC1CCCCC1 (stereo not drawn) here?
Answer: 1.2 nM

Question: And the Ki [2]?
Answer: > 10000 nM

Question: And the Ki (Mu-type opioid receptor)?
Answer: 85 nM

Question: For CNC(c1ccccc1)C(C)(C)C(=O)NCc1ccccc1 (stereo not drawn), which Ki [1] is on record?
Answer: 467 nM

Question: And the Ki [2]?
Answer: > 10000 nM

Question: What about the Ki (Mu-type opioid receptor) of the same molecule?
Answer: 95 nM

Question: With CNC(c1cccc(O)c1)C(C)(C)C(=O)NCCc1ccccc1 (stereo not drawn) as the molecule, how does the Ki [1] read?
Answer: 6.3 nM

Question: What about the Ki [2] of the same molecule?
Answer: 176 nM

Question: What about the Ki (Mu-type opioid receptor) of the same molecule?
Answer: 1.4 nM

Question: Which Ki [1] does the source give for CCCCN(C)C(c1cccc(O)c1)C(C)(C)C(=O)NCCc1ccccc1 (stereo not drawn) here?
Answer: 75 nM

Question: And the Ki [2]?
Answer: > 10000 nM

Question: What about the Ki (Mu-type opioid receptor) of the same molecule?
Answer: 26 nM

Question: How did the Ki [1] turn out when CNC(c1cccc(O)c1)C(C)(C)C(=O)NCc1cccc2ccccc12 (stereo not drawn) was run?
Answer: 1.3 nM

Question: What about the Ki [2] of the same molecule?
Answer: 163 nM

Question: What about the Ki (Mu-type opioid receptor) of the same molecule?
Answer: 1.4 nM

Question: How did the Ki [1] turn out when CNC(c1cccc(O)c1)C(C)(C)C(=O)NCC1CC1 (stereo not drawn) was run?
Answer: 75 nM

Question: And the Ki [2]?
Answer: 781 nM

Question: What about the Ki (Mu-type opioid receptor) of the same molecule?
Answer: 364 nM

Question: CNC(c1cccc(O)c1)C(C)(C)C(=O)NCC1CCCCC1 (stereo not drawn) was tested. Which Ki [1] did it give?
Answer: 5.7 nM

Question: And the Ki [2]?
Answer: 881 nM

Question: And the Ki (Mu-type opioid receptor)?
Answer: 4.4 nM

Question: With CNC(c1cccc(O)c1)C(C)(C)C(=O)NCCCc1ccccc1 (stereo not drawn) as the molecule, how does the Ki [1] read?
Answer: 3.6 nM

Question: What about the Ki [2] of the same molecule?
Answer: > 10000 nM

Question: What about the Ki (Mu-type opioid receptor) of the same molecule?
Answer: 12 nM

Question: CN(CC1CC1)C(c1cccc(O)c1)C(C)(C)C(=O)NCCc1ccccc1 (stereo not drawn) was tested. Which Ki [1] did it give?
Answer: 2.9 nM

Question: And the Ki [2]?
Answer: 710 nM

Question: What about the Ki (Mu-type opioid receptor) of the same molecule?
Answer: 28 nM
